Results from ChEMBL document CHEMBL2177068, “Modeling cellular pharmacokinetics of 14- and 15-membered macrolides with physicochemical properties” (J Med Chem, 2011).

Key:
[1] = Cellular uptake in normal human lung fibroblast at 3 to 20 uM after 3 hrs by LC-MS/MS analysis relative to azithromycin; assay type: ADME
Procedure, shortened: (§1)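 Cells (primary human BSMC, MDM, NHBE, PMN, T-lymphocytes, NHLF, or NCI-H292 lung carcinoma line) incubated 3 h with 3-20 μM macrolide; extracellular drug removed (PMNs washed through silicone oil, NCI-H292 washed with ice-cold PBS). Intracellular drug quantified by LC-MS/MS; accumulation expressed as % of azithromycin accumulation measured in the same experiment. Azithromycin reference run at 10 μM, normalized to total protein.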

[2] = Cellular uptake in human PMNC assessed as compound retention at 3 to 20 uM incubated for 3 hrs followed by drug washout measured after 3 hrs by LC-MS/MS analysis relative to initial drug accumulation; assay type: ADME
Procedure, shortened: (§2)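 Cells loaded 3 h with 3-20 μM macrolide, then incubated 3 h in drug-free medium. Intracellular drug measured by LC-MS/MS before and after washout. Retention given as percentage of initially accumulated compound remaining in cells after washout.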

[3] = Cellular uptake in human PMNC at 3 to 20 uM after 3 hrs by LC-MS/MS analysis relative to azithromycin; assay type: ADME; procedure, shortened: as §1
NCI-H292 [4] = assay: Cellular uptake in human […] cells at 3 to 20 uM after 3 hrs by LC-MS/MS analysis relative to azithromycin; assay type: ADME, cell-based; settings: nci-h292, 3 h; procedure, shortened: as §1
[5] = Cellular uptake in human BSMC at 3 to 20 uM after 3 hrs by LC-MS/MS analysis relative to azithromycin; assay type: ADME; procedure, shortened: as §1
[6] = Cellular uptake in normal human lung fibroblasts assessed as compound retention at 3 to 20 uM incubated for 3 hrs followed by drug washout measured after 3 hrs by LC-MS/MS analysis relative to initial drug accumulation; assay type: ADME; procedure, shortened: as §2
[7] = Cellular uptake in human NHBE at 3 to 20 uM after 3 hrs by LC-MS/MS analysis relative to azithromycin; assay type: ADME; procedure, shortened: as §1
[8] = Cellular uptake in human T lymphocytes assessed as compound retention at 3 to 20 uM incubated for 3 hrs followed by drug washout measured after 3 hrs by LC-MS/MS analysis relative to initial drug accumulation; assay type: ADME, cell-based; settings: t-cell; procedure, shortened: as §2
[9] = Cellular uptake in human T lymphocytes at 3 to 20 uM after 3 hrs by LC-MS/MS analysis relative to azithromycin; assay type: ADME, cell-based; settings: t-cell; procedure, shortened: as §1
[10] = Cellular uptake in human MDM at 3 to 20 uM after 3 hrs by LC-MS/MS analysis relative to azithromycin; assay type: ADME; procedure, shortened: as §1
[11] = Cellular uptake in human NHBE assessed as compound retention at 3 to 20 uM incubated for 3 hrs followed by drug washout measured after 3 hrs by LC-MS/MS analysis relative to initial drug accumulation; assay type: ADME; procedure, shortened: as §2
[12] = Cellular uptake in human MDM assessed as compound retention at 3 to 20 uM incubated for 3 hrs followed by drug washout measured after 3 hrs by LC-MS/MS analysis relative to initial drug accumulation; assay type: ADME; procedure, shortened: as §2
NCI-H292 [13] = assay: Cellular uptake in human NCI-H292 cells assessed as compound retention at 3 to 20 uM incubated for 3 hrs followed by drug washout measured after 3 hrs by LC-MS/MS analysis relative to initial drug accumulation; assay type: ADME, cell-based; settings: nci-h292, 3 h; procedure, shortened: as §2
[14] = Cellular uptake in human BSMC assessed as compound retention at 3 to 20 uM incubated for 3 hrs followed by drug washout measured after 3 hrs by LC-MS/MS analysis relative to initial drug accumulation; assay type: ADME; procedure, shortened: as §2

| Structure (SMILES) | Drug uptake [1] [%] | Drug uptake [2] [%] | Drug uptake [3] [%] | Drug uptake (NCI-H292 [4]) [%] | Drug uptake [5] [%] | Drug uptake [6] [%] | Drug uptake [7] [%] | Drug uptake [8] [%] | Drug uptake [9] [%] | Drug uptake [10] [%] | Drug uptake [11] [%] | Drug uptake [12] [%] | Drug uptake (NCI-H292 [13]) [%] | Drug uptake [14] [%] |
| --- | --- | --- | --- | --- | --- | --- | --- | --- | --- | --- | --- | --- | --- | --- |
| CCCCCCCC(=O)NCCCN1C[C@H](C)C[C@@](C)(O)[C@H](O[C@@H]2O[C@H](C)C[C@H](N(C)C)[C@H]2O)[C@@H](C)[C@H](O[C@H]2C[C@@](C)(OC)[C@@H](O)[C@H](C)O2)[C@@H](C)C(=O)O[C@H](CC)[C@@](C)(O)[C@H](O)[C@H]1C | 122 | 77 | 146 | 207 | 111 | 84 | 135 | 30 | 127 | 120 | 71 | 83 | 69 | 57 |
| CC[C@H]1OC(=O)[C@H](C)[C@@H](O)[C@H](C)[C@@H](O[C@@H]2O[C@H](C)C[C@H](N(C)C)[C@H]2O)[C@](C)(O)C[C@@H](C)CN(C)[C@H](C)[C@@H](O)[C@]1(C)O [DESCLADINOSYL AZITHROMYCIN] | 52 | 68 | 42 | 56 | 75 | 70 | 52 | 46 | 52 | 79 | 74 | 81 | 77 | 63 |
| CCCCCCCC(=O)NCCCN(C)[C@H]1C[C@@H](C)O[C@@H](O[C@@H]2[C@@H](C)[C@H](O[C@H]3C[C@@](C)(OC)[C@@H](O)[C@H](C)O3)[C@@H](C)C(=O)O[C@H](CC)[C@@](C)(O)[C@H](O)[C@@H](C)N(C)C[C@H](C)C[C@@]2(C)O)[C@@H]1O | 1699 | 85 | 663 | 457 | 598 | 78 | 422 | 19 | 460 | 1235 | 57 | 100 | 51 | 47 |
| CC[C@H]1OC(=O)[C@H](C)[C@@H](O[C@H]2C[C@@](C)(OC)[C@@H](O)[C@H](C)O2)[C@H](C)[C@@H](O[C@@H]2O[C@H](C)C[C@H](N(C)C)[C@H]2O)[C@](C)(OC)C[C@@H](C)C(=O)N[C@H](C)[C@@H](O)[C@]1(C)O | 9 | 37 | 13 | 10 | 5 | 35 | 11 | 2 | 5 | 11 | 16 | 8 | 23 | 0 |
| CC[C@H]1OC(=O)[C@H](C)[C@@H](O[C@H]2C[C@@](C)(OC)[C@@H](O)[C@H](C)O2)[C@H](C)[C@@H](O[C@@H]2O[C@H](C)C[C@H](N(C)C)[C@H]2O)[C@](C)(O)C[C@@H](C)CN(C)[C@H](C)[C@@H](O)[C@]1(C)O [AZITHROMYCIN] | 100 | 79 | 100 | 100 | 100 | 80 | 100 | 38 | 100 | 100 | 63 | 93 | 77 | 54 |
| CC[C@H]1OC(=O)[C@H](C)[C@@H](O[C@H]2C[C@@](C)(OC)[C@@H](O)[C@H](C)O2)[C@H](C)[C@@H](O[C@@H]2O[C@H](C)C[C@H](N(C)C)[C@H]2O)[C@](C)(OC)C[C@@H](C)C(=O)[C@H](C)[C@@H](O)[C@]1(C)O [CLARITHROMYCIN] | 127 | 2 | 36 | 35 | 36 | 1 | 25 | 2 | 16 | 66 | 0 | 4 | 1 | 1 |
| CC[C@H]1OC(=O)[C@H](C)[C@@H](O)[C@H](C)[C@@H](O)[C@](C)(O)C[C@@H](C)CN(C)[C@H](C)[C@@H](O)[C@]1(C)O [AZITHROMYCIN AGLYCONE] | 54 | 0 | 17 | 13 | 9 | 0 | 8 | 1 | 5 | 28 | 0 | 3 | 0 | 0 |
| CC[C@H]1OC(=O)[C@H](C)[C@@H](O[C@H]2C[C@@](C)(OC)[C@@H](OC(=O)CN(CC)CC)[C@H](C)O2)[C@H](C)[C@@H](O[C@@H]2O[C@H](C)C[C@H](N(C)C)[C@H]2O)[C@](C)(OC)C[C@@H](C)C(=O)N[C@H](C)[C@@H](O)[C@]1(C)O | 256 | 74 | 118 | 121 | 83 | 63 | 101 | 6 | 41 | 148 | 33 | 56 | 48 | 27 |
